Assay results published in PMC3972499 (Scientific Reports, 2014).
“Also recorded” adds a separate entry of the source. Positions of bridges follow the written chain, without caps; N, C: chain ends. Residues, ends and D or L forms follow the SMILES beside them.

Key:
WT-rNav1.4 = assay: Whole-cell patch clamp, WT-rNav1.4; type: cell-based; conditions: 50 μM SSCM-1
Summary of the method: (§1)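 Whole-cell recording at room temperature. Peptide stock was 1 mM in double-distilled water, stored in aliquots at −20°C, then diluted to the stated test concentration.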

WT-rNav1.3 = assay: Whole-cell patch clamp, WT-rNav1.3; type: cell-based; conditions: 50 μM SSCM-1
Summary of the method: as §1

[1] = test system: M1.4-1 chimera (rNav1.4 with DII/S3–S4 of hNav1.5); assay: Gain-of-function assay, whole-cell patch clamp, chimera M1.4-1; type: cell-based
[2] = test system: TTX-R currents expressed on DRG cells; assay: Whole-cell patch clamp, TTX-R currents on DRG cells; type: cell-based; conditions: 10 μM SSCM-1, containing 200 μM TTX
wild type hNav1.5 = wild type hNav1.5 (Homo sapiens, UniProt Q14524); assay: Whole-cell patch clamp, HEK293 cells, wild type hNav1.5; type: cell-based
Summary of the method: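 HEK293 cells expressing hNav1.5, grown in DMEM with 10% FBS (5% CO2, 37°C). Pipette solution: 140 mM CsF, 10 mM NaCl, 1 mM EGTA, 10 mM HEPES, pH 7.3. Bath solution: 140 mM NaCl, 3 mM KCl, 1 mM MgCl2, 1 mM CaCl2, 10 mM HEPES, pH 7.3. Run at room temperature. Peptide stock 1 mM in ddH2O. Concentration–response curves used points as mean ± S.E. from 3–5 cells.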

[3] = test system: M1.5-5 chimera (hNav1.5 with DII/S3–S4 of rNav1.4); assay: Loss-of-function assay, whole-cell patch clamp, chimera M1.5-5; type: cell-based; conditions: 50 μM SSCM-1
[4] = test system: m1.5-2 chimera (hNav1.5 with DIII/S3–S4 of hNav1.7); assay: Whole-cell patch clamp, HEK293 cells, chimera M1.5-2; type: cell-based, human; conditions: read-out: estimated IC50, room temperature, data points mean ± S.E., 3–5 cells
[5] = test system: m1.7-4 chimera (hNav1.7 with DII + DIII + DIV S3–S4 of hNav1.5); assay: Whole-cell patch clamp, HEK293 cells, chimera M1.7-4; type: cell-based, human; conditions: read-out: estimated IC50, room temperature, data points mean ± S.E., 3–5 cells
[6] = test system: hNav1.5 chimeras with S3–S4 fragments replaced by those from hNav1.7; assay: Loss-of-function assay, whole-cell patch clamp, hNav1.5 chimeras; type: cell-based, human; conditions: 1 μM, HEK293
[7] = test system: hNav1.7 chimeras with S3–S4 fragments replaced by those from hNav1.5; assay: Gain-of-function assay, whole-cell patch clamp, hNav1.7 chimeras; type: cell-based, human; conditions: 1 μM, HEK293
[8] = test system: m1.7-1 chimera (hNav1.7 with DII/S3–S4 of hNav1.5); assay: Whole-cell patch clamp, HEK293 cells, chimera M1.7-1; type: cell-based, human; conditions: read-out: estimated IC50, room temperature, data points mean ± S.E., 3–5 cells

wild type hNav1.5, sequence (Q14524 whole entry): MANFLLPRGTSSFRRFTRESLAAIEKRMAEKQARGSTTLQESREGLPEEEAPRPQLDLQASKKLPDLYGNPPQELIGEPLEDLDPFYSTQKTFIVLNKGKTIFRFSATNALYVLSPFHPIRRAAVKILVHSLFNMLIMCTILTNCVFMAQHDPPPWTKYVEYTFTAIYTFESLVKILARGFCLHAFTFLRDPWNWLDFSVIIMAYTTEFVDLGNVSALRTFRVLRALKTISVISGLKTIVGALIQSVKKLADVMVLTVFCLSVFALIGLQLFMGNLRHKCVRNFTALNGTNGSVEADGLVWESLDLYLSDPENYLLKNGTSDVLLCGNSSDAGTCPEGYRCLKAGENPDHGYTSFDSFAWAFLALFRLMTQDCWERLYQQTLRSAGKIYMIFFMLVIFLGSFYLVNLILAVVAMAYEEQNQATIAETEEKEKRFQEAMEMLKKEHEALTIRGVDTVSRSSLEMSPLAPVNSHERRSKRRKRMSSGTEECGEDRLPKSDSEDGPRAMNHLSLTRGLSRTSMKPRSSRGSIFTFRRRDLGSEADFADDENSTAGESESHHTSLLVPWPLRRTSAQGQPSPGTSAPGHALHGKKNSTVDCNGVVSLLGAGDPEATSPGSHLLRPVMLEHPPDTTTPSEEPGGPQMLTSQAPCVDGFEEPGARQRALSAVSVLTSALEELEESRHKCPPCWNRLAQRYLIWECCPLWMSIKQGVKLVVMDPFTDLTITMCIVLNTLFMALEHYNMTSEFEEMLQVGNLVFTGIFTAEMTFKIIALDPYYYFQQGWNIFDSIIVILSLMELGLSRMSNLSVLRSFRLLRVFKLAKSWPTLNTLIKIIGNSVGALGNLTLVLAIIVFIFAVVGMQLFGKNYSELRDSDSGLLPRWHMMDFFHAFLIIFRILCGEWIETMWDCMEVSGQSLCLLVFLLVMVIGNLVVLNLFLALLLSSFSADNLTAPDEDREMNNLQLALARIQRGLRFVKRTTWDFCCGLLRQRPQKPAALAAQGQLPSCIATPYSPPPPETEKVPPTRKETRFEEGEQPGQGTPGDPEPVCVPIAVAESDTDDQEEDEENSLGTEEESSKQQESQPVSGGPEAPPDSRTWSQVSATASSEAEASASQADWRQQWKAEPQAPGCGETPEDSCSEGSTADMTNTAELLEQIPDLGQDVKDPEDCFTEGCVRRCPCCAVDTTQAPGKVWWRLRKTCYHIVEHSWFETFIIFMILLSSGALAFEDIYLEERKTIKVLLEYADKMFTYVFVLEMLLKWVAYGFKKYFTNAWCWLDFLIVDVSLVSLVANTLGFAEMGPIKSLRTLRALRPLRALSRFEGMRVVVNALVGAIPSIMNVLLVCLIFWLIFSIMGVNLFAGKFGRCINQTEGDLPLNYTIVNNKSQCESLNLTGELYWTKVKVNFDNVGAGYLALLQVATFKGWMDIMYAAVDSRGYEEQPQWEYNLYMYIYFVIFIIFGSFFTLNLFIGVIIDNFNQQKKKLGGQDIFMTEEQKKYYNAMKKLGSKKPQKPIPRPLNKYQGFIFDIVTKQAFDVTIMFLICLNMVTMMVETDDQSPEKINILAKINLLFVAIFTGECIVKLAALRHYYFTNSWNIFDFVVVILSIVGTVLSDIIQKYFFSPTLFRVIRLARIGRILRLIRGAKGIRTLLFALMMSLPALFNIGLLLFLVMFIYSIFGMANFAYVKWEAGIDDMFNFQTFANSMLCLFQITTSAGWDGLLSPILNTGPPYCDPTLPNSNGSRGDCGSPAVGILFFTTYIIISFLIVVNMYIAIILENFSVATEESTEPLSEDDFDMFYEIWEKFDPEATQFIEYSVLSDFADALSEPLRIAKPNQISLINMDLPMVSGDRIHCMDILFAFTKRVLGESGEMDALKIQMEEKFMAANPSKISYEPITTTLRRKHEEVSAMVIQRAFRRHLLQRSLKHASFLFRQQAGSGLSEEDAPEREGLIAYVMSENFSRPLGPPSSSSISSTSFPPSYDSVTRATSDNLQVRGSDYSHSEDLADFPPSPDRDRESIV

Row | SMILES | inhibitory effect on rNav1.4 currents, in words (WT-rNav1.4) | inhibitory effect on rNav1.3 currents, in words (WT-rNav1.3) | inhibition of chimera M1.4-1 currents ([1]; 50 μM SSCM-1) [%] | inhibitory effect on chimeric rNav1.4 (M1.4-1) currents, in words ([1]; gain-of-function) | inhibition of TTX-R currents, in words [2] | IC50 (wild type hNav1.5) [nM] | inhibition at 10 µM (wild type hNav1.5; HEK293, read-out: inhibition of wild type hNav1.5 currents) [%] | inhibition of chimera M1.5-5 currents [3] | IC50 [4] [nM] | IC50 [5] [nM] | Sensitivity to JZTX-III inhibition of hNav1.5 chimeras [6] | Sensitivity to JZTX-III of hNav1.7 chimeras [7] | IC50 [8] [nM]
1 | CC[C@H](C)[C@H](NC(=O)CNC(=O)[C@@H](NC(=O)[C@H](CCCNC(=N)N)NC(=O)[C@@H](NC(=O)[C@H](CO)NC(=O)[C@H](CC(N)=O)NC(=O)[C@H](CCCCN)NC(=O)[C@H](Cc1ccc(O)cc1)NC(=O)[C@H](CCCCN)NC(=O)[C@@H](N)CCSC)[C@@H](C)O)C(C)C)C(=O)N[C@@H](CC(=O)O)C(=O)N[C@H](C(=O)NCC(=O)N[C@@H](CO)C(=O)N[C@H](C(=O)N[C@@H](CCC(=O)O)C(=O)N[C@@H](CC(C)C)C(=O)N[C@@H](CCC(=O)O)C(=O)N[C@@H](CC(C)C)C(=O)N[C@@H](CCC(N)=O)C(=O)N[C@@H](CCSC)C(=O)N[C@@H](CC(N)=O)C(=O)N[C@@H](CCCNC(=N)N)C(=O)N[C@@H](CCCNC(=N)N)C(=O)N[C@@H](Cc1ccc(O)cc1)C(=O)O)[C@@H](C)CC)[C@@H](C)O [SSCM-1, Screened-Sodium-Channel-Interacting peptide-1] (H-MKYKNSTRVGIDTGSIELELQMNRRY-OH) | subtle inhibitory activity; also recorded: almost no detectable inhibitory effect | subtle inhibitory activity; also recorded: almost no detectable inhibitory effect | 15 | a detectable inhibitory effect | subtle inhibitory activity; also recorded: could not inhibit TTX-R currents | ~2880 | > 90 | about 15% | – | – | – | – | –
2 | CC(C)[C@H](NC(=O)[C@H](C)NC(=O)[C@@H]1CSSC[C@@H]2NC(=O)[C@@H]3CCCN3C(=O)[C@@H]3CCCN3C(=O)[C@H](CCCCN)NC(=O)CNC(=O)[C@H](CCCNC(=N)N)NC(=O)CNC(=O)[C@@H]3CSSC[C@H](NC(=O)[C@H](C)NC(=O)[C@H](Cc4ccc(O)cc4)NC(=O)CNC(=O)[C@H](CCCCN)NC(=O)[C@H](CSSC[C@H](NC(=O)[C@H](CCC(=O)O)NC(=O)CNC(=O)[C@@H](N)CC(=O)O)C(=O)NCC(=O)NCC(=O)N[C@@H](Cc4ccccc4)C(=O)N[C@@H](Cc4c[nH]c5ccccc45)C(=O)N[C@@H](Cc4c[nH]c5ccccc45)C(=O)N[C@@H](CCCCN)C(=O)N3)NC2=O)C(=O)N[C@@H](CO)C(=O)N[C@@H](CCCCN)C(=O)N[C@@H]([C@@H](C)O)C(=O)N[C@@H](Cc2c[nH]c3ccccc23)C(=O)NCC(=O)N[C@@H](Cc2c[nH]c3ccccc23)C(=O)N1)C(=O)N[C@@H](CCC(=O)O)C(=O)N[C@@H](C)C(=O)N1CCC[C@H]1C(=O)O [JZTX-III, jingzhaotoxin-III] (H-DGECGGFWWKCGRGKPPCCKGYACSKTWGWCAVEAP-OH; disulfide 4-19, 11-24, 18-31; N-terminus and C-terminus assumed) | – | – | – | – | – | – | – | – | 1050 | 476 | lost its sensitivity to JZTX-III inhibition | gained partial sensitivity to JZTX-III | 736
